Screening data as filed in PubChem.
An excerpt weighted towards active compounds, which were near 4.1% of everything screened.
KCNQ1 pot = potentiators or activators of KCNQ1 channel, primary screen, cell-based, thallium flux, high-throughput | AID 2648, 2010 | B-score at 10 µM | Potassium voltage-gated channel subfamily KQT member 1 (Homo sapiens), P51787 | 0.35% of 310,000 active | CHO-K1 KCNQ1, thallium flux FluxOR fluorescence; hits give high values;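 active means fluorescence ratio B-score, a plate-corrected score, at least three library SD, with initial intensity B-score within 5 SD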
Target sequence (P51787 whole entry, looked up): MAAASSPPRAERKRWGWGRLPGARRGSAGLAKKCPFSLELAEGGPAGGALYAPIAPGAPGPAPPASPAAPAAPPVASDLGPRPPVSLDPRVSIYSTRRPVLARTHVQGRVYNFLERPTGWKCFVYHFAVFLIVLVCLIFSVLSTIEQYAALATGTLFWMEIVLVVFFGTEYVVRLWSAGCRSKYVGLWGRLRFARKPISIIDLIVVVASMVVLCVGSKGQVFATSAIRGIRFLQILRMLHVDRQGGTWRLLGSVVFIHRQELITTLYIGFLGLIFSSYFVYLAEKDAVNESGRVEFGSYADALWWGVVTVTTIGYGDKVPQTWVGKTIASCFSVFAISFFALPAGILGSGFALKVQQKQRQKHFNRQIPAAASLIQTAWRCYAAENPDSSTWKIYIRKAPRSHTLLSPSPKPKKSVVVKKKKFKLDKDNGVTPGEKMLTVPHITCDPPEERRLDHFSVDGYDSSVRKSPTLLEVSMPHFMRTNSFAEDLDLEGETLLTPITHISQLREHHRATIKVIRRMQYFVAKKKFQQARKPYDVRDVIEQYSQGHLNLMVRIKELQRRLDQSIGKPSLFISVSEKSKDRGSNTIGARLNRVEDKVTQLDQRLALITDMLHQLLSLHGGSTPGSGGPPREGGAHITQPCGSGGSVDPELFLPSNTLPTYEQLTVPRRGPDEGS
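Medium – assay buffer, equal DMSO in all wells · Material – CHO-K1 cell line with stable KCNQ1 potassium channel expression · Signal – kinetic FluxOR thallium fluorescence, 10-s 1-Hz baseline, 110-s post-stimulus read · Compound – single concentration per compound, DMSO matched to controls · Schedule – 37 °C overnight plating, 90-min dark dye load, 20-min compound pretreatment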
KCNQ1 block = inhibitors of human KCNQ1 channel, primary screen, cell-based, thallium flux, high-throughput. Potassium voltage-gated channel subfamily KQT member 1 (Homo sapiens), P51787. CHO-K1 KCNQ1, FluxOR thallium flux fluorescence; hits give high values. B-score at 10 µM. 1.3% of 310,000 active. AID 2642, 2010;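 active means compounds whose thallium flux B-score, printed positive for inhibition, exceeds three library SD while starting fluorescence stays within three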;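 further: channel opened by potassium depolarization with thallium stimulus after 20 min compound exposure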
Cl transport mod = KCC2 cotransporter modulators, thallium flux, primary screen, cell-based, HEK293 KCC2, FluoZin-2 fluorescence, MLSMR | KCC2 cells, thallium flux FluoZin-2 fluorescence | B-score of Tl+ flux slope (higher = more flux/activation; lower = inhibition) at 10 µM | 2.2% of 190,000 active | AID 1456, 2008;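 active means thallium flux slope and its plate-corrected score both differing from the plate sample mean at a set confidence after two filtering rounds, in either direction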;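 further: slope of fluorescence scaled to starting intensity during 10 to 20 s after thallium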
KCNK3 block = human KCNK3 channel inhibitors, primary screen, CHO cells, FluxOR thallium flux, B-score. Potassium channel subfamily K member 3 (Homo sapiens), O14649. 0.84% of 340,000 active. FluxOR fluorescence; hits give low values. AID 602410, 2012. B-score at 10 µM;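 active means B-score under library mean minus 4 SD, starting fluorescence ratio at most library mean plus 5 SD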;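 further: more negative B-score means stronger inhibition of thallium flux through KCNK3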
KCNK9 block = KCNK9 potassium channel inhibitors, primary screen, HEK293 cells, thallium flux | Potassium channel subfamily K member 9 (Homo sapiens), Q9NPC2 | FluxOR thallium flux fluorescence; hits give low values | B-score at 10 µM | 1.2% of 310,000 active | AID 488922, 2010;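 active means ratio B-score over 3 SD below the library mean, with starting fluorescence within 5 SD of its mean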;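 further: negative B-score means less thallium flux so channel inhibition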
hERG rescue = hERG rescue from dofetilide block, primary screen, cell-based, CHO-hERG, FluxOR thallium flux, dofetilide IC70; Voltage-gated inwardly rectifying potassium channel KCNH2 (Homo sapiens), Q12809; dofetilide IC70 present; activation (rescue from dofetilide block), less the hit threshold, % at 10 µM; 0.51% of 310,000 active; AID 1511, 2009;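 active means activation above the mean of controls blocked by dofetilide plus 5 SD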;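 further: thallium influx through hERG after potassium depolarization seen as dye fluorescence rise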
Each line names hits and unclear results; the compound was inactive in the other large screens.

CCC(CCC(=O)Nc1ccc(S(N)(=O)=O)cc1)C(=O)O (centres undefined)	hERG rescue 5.1
CC(C)=CCc1c(O)cc2c(=O)c3ccc(O)cc3oc2c1O	KCNK9 block -12 (no result: Cl transport mod)
COc1cc(CNCCSc2nnnn2C)cc(Br)c1OCc1ccccc1F	none
C[C@@H]1CCC(=O)N(CC[C@H](Sc2ccc(Br)cc2)c2ccccc2)CC1	none (no result: KCNQ1 pot, KCNQ1 block, Cl transport mod, KCNK9 block, hERG rescue)
CCc1ccc2nc(NC(=O)c3cc(C)on3)sc2c1	KCNQ1 pot 29, Cl transport mod 42, hERG rescue 9.4
CCC1C/C(=C\c2cc(OC)c(OC)cc2OC)C(=O)/C(=C/c2cc(OC)c(OC)cc2OC)C1 (centres undefined)	KCNQ1 block 7, KCNK3 block -11 (no result: Cl transport mod)
BrC(=C\c1ccccc1)/C=N/N1CCN(Cc2ccccc2)CC1	none (no result: Cl transport mod)
Cc1ccc(S(=O)(=O)N2CCC(=O)N(C(COC(=O)Nc3ccccc3)Cc3ccccc3)CC2)cc1 (centres undefined)	KCNK9 block -6.7
CC(c1ccccn1)N(CCN(C)C)C(=S)Nc1cccc(F)c1 (centres undefined)	none
CC1(C)Oc2ccc3ccc(=O)oc3c2/C(=C/Nc2cccc(O)c2)C1=O	KCNQ1 block 6, KCNK9 block -6.73
Fc1cccc(NC(=S)N2CCn3cccc3C2c2cccnc2)c1 (centres undefined)	none
O=C(CCSCc1ccccc1F)NCc1ccc(F)cc1	none (no result: Cl transport mod)
Cc1ccc(S(=O)(=O)Nc2cccc(C(=O)NCC3CCCO3)c2)cc1F (centres undefined)	none (no result: Cl transport mod)
O=C(CCNc1ccc(F)cc1)c1cccc([N+](=O)[O-])c1	KCNQ1 block 6 (no result: Cl transport mod)
O=C(CNC(=O)c1cc(-c2ccccc2)nn1-c1ccccc1)Nc1ccccc1Br	none (no result: KCNQ1 pot, KCNQ1 block, Cl transport mod, KCNK9 block, hERG rescue)
COC(=O)c1cc(=O)n(Cc2ccc(F)cc2)c(=Nc2ccccc2)s1	KCNQ1 block 6
Cc1ccc(S(=O)(=O)Nc2nc(-c3ccccc3)cs2)cc1	none (no result: Cl transport mod)
CC1(C)CCC(=O)N2CC[C@H]3C[C@H](OC(=O)Nc4ccc5c(c4)OCO5)C[C@@H]1[C@H]32	KCNK9 block -8 (no result: Cl transport mod)
CNC(=S)Nc1cc(C(F)(F)F)ccc1Cl	none
O=C(CSc1nc2ccccc2c(=O)n1-c1ccc(F)cc1F)Nc1ccc2c(c1)CCC2	KCNK9 block -7.6
Cc1ccc(O)c(NC(=O)C2CCCN2C(=O)OCc2ccccc2)c1 (centres undefined)	none (no result: Cl transport mod)
COc1ccc(S(=O)(=O)Cc2ccc(C(=O)NC3CCCCC3)o2)cc1	none (no result: Cl transport mod)
CCN1CCN(CCNC(=O)c2ccc(/C=C3/Sc4ccccc4N(Cc4ccccc4C)C3=O)cc2)CC1	KCNQ1 block 14
CS(=O)(=O)N(CC(=O)NC1CCCC1)C1CCCCC1	hERG rescue 6.5
Oc1ccc(Nc2nc(N3CCCC3)c3ccccc3n2)cc1	none (no result: Cl transport mod)
CCOC(=O)C1CC2=C(CCCC2=O)N(Cc2ccccc2)C1=O (centres undefined)	none (no result: KCNQ1 pot, KCNQ1 block, Cl transport mod, KCNK9 block, hERG rescue)
COc1cccc(OC)c1OCCOCCN1CCN(C)CC1	KCNQ1 pot 19, hERG rescue 19 (no result: Cl transport mod)
COc1ccc(Nc2c3c(nc4ccc(C)cc24)CCC3)cc1	KCNQ1 block 8 (no result: Cl transport mod)
CCN(CC)CCNc1ncnc2c1sc1nc(N3CCCC3)c3c(c12)CC(C)(C)OC3	KCNQ1 pot 8
Cc1cc(N2C(=O)C(O)=C(C(=O)c3ccc(C)o3)C2c2cccs2)no1 (centres undefined)	Cl transport mod -3
Cc1cccc(/C=C2/Sc3ccc(C(=O)NCCN4CCCC4)cc3NC2=O)c1	KCNQ1 block 6 (no result: Cl transport mod)
Cn1nc(C(C)(C)C)cc1NC(=O)Nc1ccc(F)cc1F	none
CCn1c(SCC(N)=O)nc2sc3c(c2c1=O)CCCC3	KCNQ1 pot 15, Cl transport mod 59.6, hERG rescue 5.4
